Tests used:
[1] = Biodistribution in baboon kidney cortex at 340 mg, iv after 30 mins; type: ADME, organism-based; settings: papio hamadryas, read-out: Drug uptake
Method in brief: (§1)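 Four anesthetized baboons were given ketamine 10 mg/kg i.m., with anesthesia held on O2, N2O and isoflurane 1–4%. They received a micro dose of the [11C]-labeled drug i.v. via a radial arm vein, followed by torso PET. TACs came from manually drawn organ ROIs and are reported as %ID/cc. µg/ml values were estimated from a 20 mg/kg dose and a 17 kg baboon, assuming the signal is intact drug.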

[2] = Biodistribution in baboon kidney medulla at 340 mg, iv after 60 mins; type: ADME, organism-based; settings: papio hamadryas, read-out: Drug uptake; method in brief: as §1
[3] = Biodistribution in baboon heart at 340 mg, iv after 60 mins; type: ADME, organism-based; settings: papio hamadryas, read-out: Drug uptake; method in brief: as §1
[4] = Biodistribution in baboon lung at 340 mg, iv after 15 mins; type: ADME, organism-based; settings: papio hamadryas, read-out: Drug uptake; method in brief: as §1
[5] = Biodistribution in baboon lung at 340 mg, iv after 30 mins; type: ADME, organism-based; settings: papio hamadryas, read-out: Drug uptake; method in brief: as §1
[6] = Biodistribution in baboon whole brain at 340 mg, iv after 90 mins; type: ADME, organism-based; settings: papio hamadryas, read-out: Drug uptake
Method in brief: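 Brain PET ran 90 min after i.v. [11C]-labelled drug in anaesthetised baboons. Whole-brain regions of interest gave time-activity curves in %ID/cc. µg/ml values were estimated from baboon weight (17 kg) and the recommended human daily dose per kg, assuming signal comes from intact drug.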

[7] = Biodistribution in baboon plasma at 340 mg, iv after 30 mins; type: ADME, organism-based; settings: papio hamadryas, read-out: Drug uptake
Method in brief: (§2)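 Anaesthetised baboons received [11C]-labelled drug i.v. (radial arm vein) by PET protocol. Arterial blood was drawn from a popliteal catheter every 5 s for 2 min, then at 2–90 min. Plasma activity is given as %ID/cc. µg/ml values were estimated from the human daily dose per kg scaled to a 17 kg baboon, assuming signal comes from intact drug.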

[8] = Biodistribution in baboon kidney cortex at 340 mg, iv after 90 mins; type: ADME, organism-based; settings: papio hamadryas, read-out: Drug uptake; method in brief: as §1
[9] = Biodistribution in baboon heart at 340 mg, iv after 15 mins; type: ADME, organism-based; settings: papio hamadryas, read-out: Drug uptake; method in brief: as §1
[10] = Biodistribution in baboon liver at 340 mg, iv after 90 mins; type: ADME, organism-based; settings: papio hamadryas, read-out: Drug uptake; method in brief: as §1
[11] = Biodistribution in baboon kidney cortex at 340 mg, iv after 15 mins; type: ADME, organism-based; settings: papio hamadryas, read-out: Drug uptake; method in brief: as §1
[12] = Biodistribution in baboon lung at 340 mg, iv after 90 mins; type: ADME, organism-based; settings: papio hamadryas, read-out: Drug uptake; method in brief: as §1
[13] = Biodistribution in baboon liver at 340 mg, iv after 60 mins; type: ADME, organism-based; settings: papio hamadryas, read-out: Drug uptake; method in brief: as §1
[14] = Biodistribution in baboon whole brain at 340 mg, iv after 60 mins; type: ADME, organism-based; settings: papio hamadryas, read-out: Drug uptake
Method in brief: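 Baboons were anesthetized with ketamine 10 mg/kg i.m., then maintained on O2, N2O and isoflurane 1–4%. The [11C]-labeled drug was given i.v. as a micro dose through a radial arm vein. PET was acquired for 90 min. Whole-brain ROI time-activity curves were read in %ID/cc, and µg/ml was estimated assuming a 20 mg/kg dose, a 17 kg baboon and signal from intact drug.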

[15] = Biodistribution in baboon kidney medulla at 340 mg, iv after 90 mins; type: ADME, organism-based; settings: papio hamadryas, read-out: Drug uptake; method in brief: as §1
[16] = Biodistribution in baboon liver at 340 mg, iv after 15 mins; type: ADME, organism-based; settings: papio hamadryas, read-out: Drug uptake; method in brief: as §1
[17] = Biodistribution in baboon heart at 340 mg, iv after 90 mins; type: ADME, organism-based; settings: papio hamadryas, read-out: Drug uptake; method in brief: as §1
[18] = Biodistribution in baboon whole brain at 340 mg, iv after 30 mins; type: ADME, organism-based; settings: papio hamadryas, read-out: Drug uptake
Method in brief: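 Brain PET was acquired for 90 min after i.v. [11C]-labeled drug in anesthetized baboons (ketamine 10 mg/kg i.m.; O2/N2O/isoflurane 1–4%). The whole-brain ROI TAC is reported as %ID/cc. µg/ml was estimated assuming a 20 mg/kg dose, a 17 kg baboon, and that the signal is intact drug. Arterial blood was sampled over 90 min.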

[19] = Biodistribution in baboon kidney medulla at 340 mg, iv after 15 mins; type: ADME, organism-based; settings: papio hamadryas, read-out: Drug uptake; method in brief: as §1
[20] = Biodistribution in baboon heart at 340 mg, iv after 30 mins; type: ADME, organism-based; settings: papio hamadryas, read-out: Drug uptake; method in brief: as §1
[21] = Biodistribution in baboon lung at 340 mg, iv after 60 mins; type: ADME, organism-based; settings: papio hamadryas, read-out: Drug uptake; method in brief: as §1
[22] = Biodistribution in baboon liver at 340 mg, iv after 30 mins; type: ADME, organism-based; settings: papio hamadryas, read-out: Drug uptake; method in brief: as §1
[23] = Biodistribution in baboon plasma at 340 mg, iv after 90 mins; type: ADME, organism-based; settings: papio hamadryas, read-out: Drug uptake; method in brief: as §2
[24] = Biodistribution in baboon plasma at 340 mg, iv after 60 mins; type: ADME, organism-based; settings: papio hamadryas, read-out: Drug uptake; method in brief: as §2
[25] = Biodistribution in baboon kidney cortex at 340 mg, iv after 60 mins; type: ADME, organism-based; settings: papio hamadryas, read-out: Drug uptake; method in brief: as §1
[26] = Biodistribution in baboon kidney medulla at 340 mg, iv after 30 mins; type: ADME, organism-based; settings: papio hamadryas, read-out: Drug uptake; method in brief: as §1
[27] = Biodistribution in baboon plasma at 340 mg, iv after 15 mins; type: ADME, organism-based; settings: papio hamadryas, read-out: Drug uptake
Method in brief: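 Anesthetised baboons (ketamine 10 mg/kg i.m.; oxygen, nitrous oxide and isoflurane 1–4% during scanning) got a micro dose of [11C]-labelled drug i.v. via a radial arm vein; arterial blood was sampled serially over 90 min. Plasma %ID/cc was converted to µg/ml from the listed dose over a 17 kg baboon, assuming the signal is intact drug.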

[28] = Biodistribution in ip dosed cat brain; type: ADME, organism-based, Felis catus; settings: in vivo
[29] = Biodistribution in human CSF at 8.5 mg/kg, po after 2 hrs; type: ADME, organism-based, Cerebrospinal fluid; set-up: dose 8.5 mg/kg, route oral; settings: read-out: Drug uptake
[30] = Plasma protein binding in baboon; type: ADME, cell-free; settings: papio hamadryas, read-out: PPB (converted)
Method in brief: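 [11C]-labelled drug was incubated 10 min at room temperature in pooled plasma from at least 4 baboons. Total radioactivity was counted, then the sample was ultrafiltered by centrifugation (10 min) and the filtrate counted. Result is expressed as % free fraction in plasma.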

[31] = Biodistribution in human CSF at 108.7 mg, po after 1 hr; type: ADME, organism-based, Cerebrospinal fluid; settings: read-out: Drug uptake
[32] = Lipophilicity, log D of the compound; type: physicochemical; settings: octanol/water

N[11C](=O)c1cnccn1
concentration at 0.5 h [1]: 16600 ng/mL
concentration at 1 h [2]: 343000 ng/mL
concentration at 1 h [3]: 57600 ng/mL
concentration at 0.25 h [4]: 35000 ng/mL
concentration at 0.5 h [5]: 26500 ng/mL
concentration at 1.5 h [6]: 13700 ng/mL
concentration at 0.5 h [7]: 14600 ng/mL
concentration at 1.5 h [8]: 9930 ng/mL
concentration at 0.25 h [9]: 67800 ng/mL
concentration at 1.5 h [10]: 19200 ng/mL
concentration at 0.25 h [11]: 20500 ng/mL
concentration at 1.5 h [12]: 18600 ng/mL
concentration at 1 h [13]: 22000 ng/mL
concentration at 1 h [14]: 15700 ng/mL
concentration at 1.5 h [15]: 229000 ng/mL
concentration at 0.25 h [16]: 36100 ng/mL
concentration at 1.5 h [17]: 59500 ng/mL
concentration at 0.5 h [18]: 21000 ng/mL
concentration at 0.25 h [19]: 617000 ng/mL
concentration at 0.5 h [20]: 61500 ng/mL
concentration at 1 h [21]: 22200 ng/mL
concentration at 0.5 h [22]: 27000 ng/mL
concentration at 1.5 h [23]: 9040 ng/mL
concentration at 1 h [24]: 11200 ng/mL
concentration at 1 h [25]: 12600 ng/mL
concentration at 0.5 h [26]: 474000 ng/mL
concentration at 0.25 h [27]: 22000 ng/mL

NNC(=O)c1ccncc1 [ISONIAZID]
Drug uptake [28]: 0.02 µg/g
concentration at 2 h [29]: 1900 ng/mL
fraction unbound [30]: 0.0537
concentration at 1 h [31]: 310 ng/mL

NC(=O)c1cnccn1 [PYRAZINAMIDE]
logD [32]: -0.41
fraction unbound [30]: 0.0868

CO[C@H]1/C=C/O[C@@]2(C)Oc3c(C)c(O)c4c(O)c(c(/C=N/N5CCN(C)CC5)c(O)c4c3C2=O)NC(=O)/C(C)=C\C=C\[C@H](C)[C@H](O)[C@@H](C)[C@@H](O)[C@@H](C)[C@H](OC(C)=O)[C@@H]1C [RIFAMPIN]
fraction unbound [30]: 0.727
